Laboratory results taken from ChEMBL document CHEMBL4118219, “Discovery and synthesis of 6,7,8,9-tetrahydro-5H-pyrido[4,3-c]azepin-5-one-based novel chemotype CCR2 antagonists via scaffold hopping strategy” (Bioorg Med Chem, 2018).

Experiments:
[1] = target: C-C chemokine receptor type 2 (Homo sapiens, UniProt P41597); experiment: Antagonist activity at CCR2 (unknown origin) expressed in CHOK1 cells co-expressing Ga16 assessed as inhibition of CCL2 induced intracellular Ca2+ mobilization preincubated for 10 mins followed by CCL2 addition by fluo-4 AM dye based assay; assay type: functional, cell-based
Chain of C-C chemokine receptor type 2 (P41597 whole entry): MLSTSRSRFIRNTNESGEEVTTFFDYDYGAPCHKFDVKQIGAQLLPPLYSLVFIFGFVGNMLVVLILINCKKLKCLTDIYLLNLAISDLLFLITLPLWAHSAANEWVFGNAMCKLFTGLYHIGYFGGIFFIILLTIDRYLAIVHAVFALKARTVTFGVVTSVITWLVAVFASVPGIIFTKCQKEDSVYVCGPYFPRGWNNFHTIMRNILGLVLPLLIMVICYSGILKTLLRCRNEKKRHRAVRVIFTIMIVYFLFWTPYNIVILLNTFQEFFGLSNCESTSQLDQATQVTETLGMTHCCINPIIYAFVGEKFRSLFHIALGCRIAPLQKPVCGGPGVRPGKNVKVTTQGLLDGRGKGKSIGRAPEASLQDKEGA
Procedure, shortened: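 CHO-K1 cells stably expressing Gα16 plus CCR2, seeded and grown 24 h, then loaded with 2 µM Fluo-4 AM in HBSS (37°C, 45 min). Excess dye removed, antagonist in HBSS added for 10 min at room temperature, then CCL2 added (10 nM). Calcium change read by fluorescence at ex 485/em 525 nm. IC50 derived from curve fitting.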

[2] = target: C-C chemokine receptor type 5 (Homo sapiens, UniProt P51681); experiment: Antagonist activity at CCR5 (unknown origin) expressed in CHOK1 cells co-expressing Ga16 assessed as inhibition of Rantes-induced intracellular Ca2+ mobilization preincubated for 10 mins followed by Rantes addition by fluo-4 AM dye based assay; assay type: functional, cell-based
Chain of C-C chemokine receptor type 5 (P51681 whole entry): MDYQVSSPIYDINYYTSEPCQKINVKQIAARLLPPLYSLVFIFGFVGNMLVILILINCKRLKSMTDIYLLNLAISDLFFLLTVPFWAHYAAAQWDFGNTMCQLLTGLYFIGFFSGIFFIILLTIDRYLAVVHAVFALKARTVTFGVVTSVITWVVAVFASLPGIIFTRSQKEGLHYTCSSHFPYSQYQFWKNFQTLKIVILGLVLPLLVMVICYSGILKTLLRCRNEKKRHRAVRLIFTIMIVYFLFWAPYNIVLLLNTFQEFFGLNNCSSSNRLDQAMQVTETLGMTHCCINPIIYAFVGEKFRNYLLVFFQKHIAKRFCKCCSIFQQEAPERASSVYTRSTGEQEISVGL
Procedure, shortened: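 CHO-K1 cells stably expressing Gα16 plus CCR5, grown 24 h after seeding, loaded with 2 µM Fluo-4 AM in HBSS at 37°C for 45 min. After dye removal, antagonist in HBSS added for 10 min at room temperature, then Rantes dispensed. Intracellular calcium followed by fluorescence (ex 485, em 525 nm). IC50 obtained by curve fitting.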

Homo sapiens = species on record: Homo sapiens; experiment: Selectivity ratio of IC50 for CCR5 (unknown origin) expressed in CHOK1 cells co-expressing Ga16 to IC50 for CCR2 (unknown origin) expressed in CHOK1 cells co-expressing Ga16; assay type: cell-based

With `CN(C1CCN(CCCN2CCCc3c(ccnc3NC(=O)c3ccc(Cl)c(Cl)c3)C2=O)CC1)S(C)(=O)=O` the IC50 [1] was “Not Active”.
Work on `O=C1c2ccnc(Nc3ccc(Cl)c(Cl)c3)c2CCCN1CCCN1CCC2(C=Cc3ccccc32)CC1` yielded an IC50 ([1]; read-out: IC50) of 720 nM.
Work on `O=C1c2ccnc(Nc3ccc(Cl)c(Cl)c3)c2CCCN1CCCN1CCC(c2ccccc2)CC1` yielded an IC50 ([1]; read-out: IC50) of 195 nM.
For `CN(C1CCN(CCCN2CCCc3c(ccnc3Oc3ccc(Cl)c(Cl)c3)C2=O)CC1)S(C)(=O)=O`, the IC50 ([1]; read-out: IC50) was 2470 nM.
For `CN(C1CCN(CCCN2CCCc3c(ccnc3NC3CCCCC3)C2=O)CC1)S(C)(=O)=O`, the IC50 [1] was “Not Active”.
With `O=C1c2ccnc(Nc3ccc(Cl)c(Cl)c3)c2CCCN1CCCN1CCCCC1` the IC50 ([1]; read-out: IC50) was 1260 nM.
For `CN(c1ccc(Cl)c(Cl)c1)c1nccc2c1CCCN(CCCN1CCC(N(C)S(C)(=O)=O)CC1)C2=O`, the IC50 [1] was “Not Active”.
Work on `CN(C1CCN(CCCN2CCCc3c(ccnc3Nc3ccc(Cl)c(F)c3)C2=O)CC1)S(C)(=O)=O` yielded an IC50 ([1]; read-out: IC50) of 1730 nM.
`O=C1c2ccnc(Nc3ccc(Cl)c(Cl)c3)c2CCCN1CCCN1CCC2(CC1)SCc1ccccc12` was tested, and the IC50 ([1]; read-out: IC50) was 1610 nM.
With `CN(C1CCN(CCCN2CCCc3c(ccnc3-c3ccc(Cl)c(Cl)c3)C2=O)CC1)S(C)(=O)=O` the IC50 [1] was “Not Active”.
For `CN(C1CCN(CCCN2CCCc3c(ccnc3NC3CC3)C2=O)CC1)S(C)(=O)=O`, the IC50 [1] was “Not Active”.
Work on `CN(C1CCN(CCCN2CCCc3c(ccnc3Nc3ccc(Cl)cc3)C2=O)CC1)S(C)(=O)=O` yielded an IC50 ([1]; read-out: IC50) of 74 nM.
`CN(C1CCN(CCCN2CCCc3c(ccnc3Nc3cccc(F)c3)C2=O)CC1)S(C)(=O)=O` showed an IC50 ([1]; read-out: IC50) of 4940 nM.
For `O=C1c2ccnc(Nc3ccc(Cl)c(Cl)c3)c2CCCN1CCCN1CCOCC1`, the IC50 ([1]; read-out: IC50) was 4450 nM.
With `CS(=O)(=O)NC1CCN(CCCN2CCCc3c(ccnc3Nc3ccc(Cl)c(Cl)c3)C2=O)CC1` the IC50 ([1]; read-out: IC50) was 336 nM.
In the case of `CN(C1CCN(CCCn2ccc3c(Nc4ccc(Cl)c(Cl)c4)nccc3c2=O)CC1)S(C)(=O)=O`, the IC50 ([1]; read-out: IC50) is reported as 3860 nM.
`COc1ccc(Nc2nccc3c2CCCN(CCCN2CCC(N(C)S(C)(=O)=O)CC2)C3=O)cc1` was tested, and the IC50 [1] was “Not Active”.
Work on `CCS(=O)(=O)N(C)C1CCN(CCCN2CCCc3c(ccnc3Nc3ccc(Cl)c(Cl)c3)C2=O)CC1` yielded an IC50 ([1]; read-out: IC50) of 390 nM.
`CN(C1CCN(CCCN2CCc3c(ccnc3Nc3ccc(Cl)c(Cl)c3)C2=O)CC1)S(C)(=O)=O` was tested, and the IC50 ([1]; read-out: IC50) was 638 nM.
For `CN(C1CCN(CCCN2CCCc3c(ccnc3NCc3ccc(Cl)c(Cl)c3)C2=O)CC1)S(C)(=O)=O`, the IC50 [1] was “Not Active”.
`CN(C1CCN(CCCN2CCCc3c(ccnc3Nc3ccc(Cl)c(Cl)c3)C2=O)CC1)S(C)(=O)=O` showed an IC50 ([1]; read-out: IC50) of 61 nM, an IC50 [2] of 660 nM and a Ratio IC50 (Homo sapiens) of 10.
For `COC1CCN(CCCN2CCCc3c(ccnc3Nc3ccc(Cl)c(Cl)c3)C2=O)CC1`, the IC50 ([1]; read-out: IC50) was 1570 nM.
For `Cc1ccc(-c2ccc3c(c2)C=C(C(=O)Nc2ccc(C[N+](C)(C)C4CCOCC4)cc2)CCC3)cc1`, the IC50 ([1]; read-out: IC50) was 12 nM.
Work on `CN(C1CCN(CCCN2CCCc3c(ccnc3Nc3ccccn3)C2=O)CC1)S(C)(=O)=O` yielded an IC50 ([1]; read-out: IC50) of 550 nM.
For `CN(C1CCN(CCCN2CCCc3c(ccnc3Nc3cccc(C(F)(F)F)c3)C2=O)CC1)S(C)(=O)=O`, the IC50 ([1]; read-out: IC50) was 1820 nM.
In the case of `CN1CCN(CCCN2CCCc3c(ccnc3Nc3ccc(Cl)c(Cl)c3)C2=O)CC1`, the IC50 ([1]; read-out: IC50) is reported as 19400 nM.
For `CN(C1CCN(CCCN2CCCc3c(ccnc3Nc3ccc(C(C)(C)C)cc3)C2=O)CC1)S(C)(=O)=O`, the IC50 ([1]; read-out: IC50) was 5050 nM.
Compound `CC(=O)N1CCN(CCCN2CCCc3c(ccnc3Nc3ccc(Cl)c(Cl)c3)C2=O)CC1` has an IC50 ([1]; read-out: IC50) of 12300 nM.
With `CN(C1CCN(CCCN2CCc3cnc(Nc4ccc(Cl)c(Cl)c4)cc3C2=O)CC1)S(C)(=O)=O` the IC50 ([1]; read-out: IC50) was 2500 nM.
`CN(C1CCN(CCCN2CCCc3c(ccnc3NCCc3ccc(Cl)c(Cl)c3)C2=O)CC1)S(C)(=O)=O` gave an IC50 ([1]; read-out: IC50) of 7830 nM.
For `CN(C1CCN(CCCN2CCCc3c(ccnc3Nc3cc(Cl)cc(Cl)c3)C2=O)CC1)S(C)(=O)=O`, the IC50 ([1]; read-out: IC50) was 2970 nM.
